How the values were obtained:
Cannabinoid receptor 2 [1] = molecular target: T1, Cannabinoid receptor 2 (Homo sapiens, UniProt P34972); assay: Inverse agonist activity at human CB2R expressed in CHO cell membranes after 90 mins by [35S]GTPgammaS assay; format: functional, Membrane
Outline: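 In-house CHO membranes expressing hCB1 or hCB2 (10 µg) in 50 mM Tris-HCl, 3 mM MgCl2, 0.2 mM EDTA, 100 mM NaCl, 0.5% fatty-acid-free BSA, pH 7.4, with 10 μM GDP and 0.1 nM [35S]GTPγS. Incubated 90 min at 30 °C; antagonist pre-incubated 30 min. Nonspecific binding with 10 μM GTPγS; bound label by filtration and counting; ≥3 experiments in triplicate.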

Monoglyceride lipase = molecular target: T2, Monoglyceride lipase (Homo sapiens, UniProt Q99685); assay: Inhibition of MAGL in human U937 cells using [glycerol-1,2,3-3H]2-OG as substrate preincubated for 15 mins followed by substrate addition and measured after 15 mins by liquid scintillation spectroscopy; format: cell-based, U-937
T2 sequence (Q99685 whole entry): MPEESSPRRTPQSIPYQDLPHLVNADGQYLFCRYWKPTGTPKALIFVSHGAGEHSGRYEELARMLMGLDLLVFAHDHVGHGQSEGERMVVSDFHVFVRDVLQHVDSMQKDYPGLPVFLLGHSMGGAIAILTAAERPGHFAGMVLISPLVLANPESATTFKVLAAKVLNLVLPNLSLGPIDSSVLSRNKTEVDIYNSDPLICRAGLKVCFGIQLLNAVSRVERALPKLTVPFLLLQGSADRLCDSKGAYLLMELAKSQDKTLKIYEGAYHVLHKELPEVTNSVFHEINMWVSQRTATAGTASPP
Outline: (§1)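 Intact U937 cells, 10^6 per condition, pre-incubated with compound 15 min at 37 °C with shaking (screen at 10 μM; full curves for hits). Substrate: 1 μM AEA with 1 nM [3H]AEA (FAAH) or 10 μM 2-OG with 5 nM [3H]2-OG (MAGL), 15 min at 37 °C. Stopped with CHCl3:MeOH 1:1, aqueous tritium counted; mean ± SD, ≥3 experiments in triplicate.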

Cannabinoid receptor 1 [2] = molecular target: T3, Cannabinoid receptor 1 (Homo sapiens, UniProt P21554); assay: Partial agonist activity at human CB1R expressed in CHO cell membranes after 90 mins by [35S]GTPgammaS assay; format: functional, Membrane
T3 sequence (P21554 whole entry): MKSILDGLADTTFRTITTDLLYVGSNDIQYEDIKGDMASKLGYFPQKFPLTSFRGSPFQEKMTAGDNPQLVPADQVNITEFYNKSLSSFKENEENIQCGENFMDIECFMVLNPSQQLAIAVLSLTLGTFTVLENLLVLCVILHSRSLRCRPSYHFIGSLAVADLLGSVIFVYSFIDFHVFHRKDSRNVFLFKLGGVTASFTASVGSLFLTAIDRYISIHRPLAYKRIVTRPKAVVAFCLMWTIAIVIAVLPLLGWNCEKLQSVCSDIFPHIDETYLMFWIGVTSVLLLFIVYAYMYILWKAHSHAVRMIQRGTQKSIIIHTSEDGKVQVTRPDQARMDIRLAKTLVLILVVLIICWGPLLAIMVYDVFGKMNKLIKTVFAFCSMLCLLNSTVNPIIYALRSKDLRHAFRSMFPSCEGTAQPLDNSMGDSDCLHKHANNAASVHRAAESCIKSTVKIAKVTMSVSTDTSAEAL
Outline: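 Membranes from CHO cells stably expressing hCB1 (10 µg), in 50 mM Tris-HCl, 3 mM MgCl2, 0.2 mM EDTA, 100 mM NaCl, 0.5% fatty-acid-free BSA, pH 7.4, with 10 µM GDP and 0.1 nM [35S]GTPγS. Compounds added at several concentrations. Incubated 90 min at 30 °C, then rapid filtration and radioactivity counting. Non-specific binding measured with 10 µM GTPγS.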

[3] = molecular target: T4, Fatty-acid amide hydrolase 1 (Homo sapiens, UniProt O00519); assay: Inhibition of FAAH in human U937 cells using [ethanolamine-1-3H]AEA as substrate preincubated for 15 mins followed by substrate addition and measured after 15 mins by liquid scintillation spectroscopy; format: cell-based, U-937; outline: as §1
T4 sequence (O00519 whole entry): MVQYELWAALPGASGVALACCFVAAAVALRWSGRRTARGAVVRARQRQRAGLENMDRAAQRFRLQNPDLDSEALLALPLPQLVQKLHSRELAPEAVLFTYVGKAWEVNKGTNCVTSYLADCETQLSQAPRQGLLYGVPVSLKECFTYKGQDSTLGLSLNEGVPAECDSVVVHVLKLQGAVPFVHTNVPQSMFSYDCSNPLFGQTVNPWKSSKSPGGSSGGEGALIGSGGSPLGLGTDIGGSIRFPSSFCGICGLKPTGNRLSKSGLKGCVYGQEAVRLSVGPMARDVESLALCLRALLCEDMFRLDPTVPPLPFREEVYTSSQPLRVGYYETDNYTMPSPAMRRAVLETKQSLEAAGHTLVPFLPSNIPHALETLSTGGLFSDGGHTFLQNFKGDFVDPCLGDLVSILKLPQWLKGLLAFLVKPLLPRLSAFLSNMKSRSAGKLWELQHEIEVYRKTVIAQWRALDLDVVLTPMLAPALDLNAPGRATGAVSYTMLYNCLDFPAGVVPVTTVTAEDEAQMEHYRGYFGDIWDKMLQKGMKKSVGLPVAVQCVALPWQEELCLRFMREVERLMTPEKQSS

Cannabinoid receptor 2 [4] = molecular target: T1, Cannabinoid receptor 2; assay: Displacement of [3H]CP55940 from recombinant human CB2R expressed in CHO cell membranes incubated for 90 mins; set-up: species or system Membrane
[5] = molecular target: T5, Monoacylglycerol lipase ABHD6 (Homo sapiens, UniProt Q9BV23); assay: Inhibition of human ABHD6 expressed in HEK293 cells using 2-OG as substrate preincubated for 30 mins followed by substrate addition and measured after 5 mins by liquid scintillation spectroscopy; format: cell-based
T5 sequence (Q9BV23 whole entry): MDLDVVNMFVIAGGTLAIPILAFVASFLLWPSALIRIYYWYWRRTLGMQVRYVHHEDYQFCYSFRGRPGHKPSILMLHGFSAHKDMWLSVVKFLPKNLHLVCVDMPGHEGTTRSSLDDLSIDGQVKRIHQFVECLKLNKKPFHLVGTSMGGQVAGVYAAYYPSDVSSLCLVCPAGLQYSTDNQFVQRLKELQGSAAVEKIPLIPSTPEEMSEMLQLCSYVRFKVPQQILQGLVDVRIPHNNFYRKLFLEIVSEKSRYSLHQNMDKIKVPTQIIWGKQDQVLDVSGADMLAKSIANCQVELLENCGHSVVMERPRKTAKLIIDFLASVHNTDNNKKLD
Outline: (§2)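 Homogenates (40 µg) from HEK293 stably expressing hABHD6 or hABHD12 pre-incubated with compound 30 min at 37 °C in […], 0.1% BSA, pH 7.6; then 10 μM 2-OG for 5 min at 37 °C. Aqueous phase tritium counted after CHCl3:MeOH stop; no-enzyme blanks and non-transfected HEK293 hydrolysis subtracted. Controls WWL70 10 μM, THL 20 μM.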

[6] = molecular target: T6, Lysophosphatidylserine lipase ABHD12 (Homo sapiens, UniProt Q8N2K0); assay: Inhibition of human ABHD12 expressed in HEK293 cells using 2-OG as substrate preincubated for 30 mins followed by substrate addition and measured after 5 mins by liquid scintillation spectroscopy; format: cell-based; outline: as §2
T6 sequence (Q8N2K0 whole entry): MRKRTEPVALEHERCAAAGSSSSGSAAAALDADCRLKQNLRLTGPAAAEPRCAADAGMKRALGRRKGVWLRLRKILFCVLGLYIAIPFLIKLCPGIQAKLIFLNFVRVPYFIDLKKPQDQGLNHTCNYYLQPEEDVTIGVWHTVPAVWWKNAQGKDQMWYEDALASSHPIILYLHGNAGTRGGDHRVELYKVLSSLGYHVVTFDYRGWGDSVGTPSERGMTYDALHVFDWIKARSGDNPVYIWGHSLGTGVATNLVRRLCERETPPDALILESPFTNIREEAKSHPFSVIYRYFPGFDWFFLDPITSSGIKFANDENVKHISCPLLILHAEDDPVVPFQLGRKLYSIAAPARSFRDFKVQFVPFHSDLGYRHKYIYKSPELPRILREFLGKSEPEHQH

Cannabinoid receptor 1 [7] = molecular target: T3, Cannabinoid receptor 1; assay: Displacement of [3H]CP55940 from recombinant human CB1R expressed in CHO cell membranes incubated for 90 mins; set-up: species or system Membrane

T1 sequence (P34972 whole entry): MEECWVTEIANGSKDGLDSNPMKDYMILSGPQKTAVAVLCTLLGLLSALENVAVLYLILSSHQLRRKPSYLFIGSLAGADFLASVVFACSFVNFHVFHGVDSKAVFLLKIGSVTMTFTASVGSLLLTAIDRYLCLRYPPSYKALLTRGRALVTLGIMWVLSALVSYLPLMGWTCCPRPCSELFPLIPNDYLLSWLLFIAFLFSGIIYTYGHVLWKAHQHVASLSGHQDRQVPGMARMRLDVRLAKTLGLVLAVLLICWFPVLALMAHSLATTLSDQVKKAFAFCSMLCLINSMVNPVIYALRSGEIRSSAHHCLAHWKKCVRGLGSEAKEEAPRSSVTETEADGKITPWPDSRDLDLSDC

## Cc1c(-c2ccc(F)cc2)cc(C(=O)NC2CCCCCC2)c(=O)n1Cc1ccc(F)cc1
Cannabinoid receptor 2 [1]
  EC50: 6.45 nM
Monoglyceride lipase
  IC50: > 10000 nM
Cannabinoid receptor 1 [2]
  EC50: 120 nM
[3]
  IC50: 530 nM
Cannabinoid receptor 2 [4]
  Ki: 28.9 nM
[5]
  IC50: > 10000 nM
[6]
  IC50: 600 nM
Cannabinoid receptor 1 [7]
  Ki: 49.3 nM
